Screens deposited in PubChem BioAssay by Johns Hopkins Ion Channel Center.
KCNK9 inh: blocks the human KCNK9 two-pore domain potassium channel. Q9NPC2. HEK293 KCNK9, FluxOR thallium flux fluorescence; hits give low values. B-score at 10 µM. hit rate 1.2% among 310,000;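 active = ratio B-score over 3 SD below the library mean, with starting fluorescence within 5 SD of its mean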;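 note: negative B-score means less thallium flux so channel inhibition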
KCNK3 inh: human KCNK3 channel inhibition, primary screen | O14649 | CHO-KCNK3 thallium flux, FluxOR fluorescence; hits give low values | hit rate 0.84% among 340,000 | B-score at 10 µM | AID 602410;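 active = B-score under library mean minus 4 SD, starting fluorescence ratio at most library mean plus 5 SD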;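 note: more negative B-score means stronger inhibition of thallium flux through KCNK3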
hERG protect: hERG (human) protection from proarrhythmic block. CHO-hERG, FluxOR thallium flux, dofetilide IC70 present. Q12809. activation (rescue from dofetilide block), less the hit threshold, % at 10 µM. hit rate 0.51% among 310,000;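 active = activation above the mean of controls blocked by dofetilide plus 5 SD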;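 note: thallium influx through hERG after potassium depolarization seen as dye fluorescence rise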
KCNQ1 act: potentiators or activators of human KCNQ1 potassium channel; CHO-K1 KCNQ1, thallium flux FluxOR fluorescence; hits give high values; P51787; hit rate 0.35% among 310,000; B-score at 10 µM;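 active = fluorescence ratio B-score, a plate-corrected score, at least three library SD, with initial intensity B-score within 5 SD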
Target sequence (P51787 whole entry, looked up): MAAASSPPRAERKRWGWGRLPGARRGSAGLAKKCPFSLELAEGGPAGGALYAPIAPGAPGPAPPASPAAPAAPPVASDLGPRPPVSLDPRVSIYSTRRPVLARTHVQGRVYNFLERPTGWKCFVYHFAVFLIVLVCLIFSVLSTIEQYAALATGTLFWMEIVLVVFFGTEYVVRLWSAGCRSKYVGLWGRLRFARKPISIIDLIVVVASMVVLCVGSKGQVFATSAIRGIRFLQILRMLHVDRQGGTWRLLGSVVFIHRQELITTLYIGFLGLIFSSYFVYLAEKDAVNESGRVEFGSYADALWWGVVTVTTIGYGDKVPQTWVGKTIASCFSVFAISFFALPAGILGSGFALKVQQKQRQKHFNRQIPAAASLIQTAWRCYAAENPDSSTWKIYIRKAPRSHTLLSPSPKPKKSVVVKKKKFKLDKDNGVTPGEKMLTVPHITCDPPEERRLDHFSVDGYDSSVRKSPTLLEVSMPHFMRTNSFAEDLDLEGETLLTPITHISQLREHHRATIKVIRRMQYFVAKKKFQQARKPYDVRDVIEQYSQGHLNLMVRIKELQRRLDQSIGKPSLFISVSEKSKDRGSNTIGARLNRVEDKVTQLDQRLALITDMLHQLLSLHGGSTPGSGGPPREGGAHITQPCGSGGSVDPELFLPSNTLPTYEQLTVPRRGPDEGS
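Assay system: stable KCNQ1 CHO-K1 line; medium: assay buffer, equal DMSO in all wells; timing: 90 min dye loading and 20 min compound exposure, both at room temperature; technique: kinetic FluxOR thallium fluorescence, 10-s 1-Hz baseline, 110-s post-stimulus read; read-out basis: B score of baseline-normalized fluorescence ratio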
KCNQ1 block: blocks the human KCNQ1 potassium channel; P51787; CHO-K1 KCNQ1, FluxOR thallium flux fluorescence; hits give high values; B-score at 10 µM; hit rate 1.3% among 310,000; AID 2642;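 active = compounds whose thallium flux B-score, printed positive for inhibition, exceeds three library SD while starting fluorescence stays within three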;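 note: channel opened by potassium depolarization with thallium stimulus after 20 min compound exposure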
KCNQ1 block val: reconfirmed blocker of the human KCNQ1 potassium channel; KCNQ1 cell line, FluxOR thallium flux fluorescence; hit rate 93% among 1,600; inhibition, % at 10 µM; shares compounds with KCNQ1 block; AID 588353;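 active = primary screen active, with duplicate mean exceeding buffer control mean plus 3 SD of buffer wells, cut at about 28% in these data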;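 note: 0% = buffer control ratio and 100% = XE991 inhibitor control ratio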
CHO Tl flux: KCNQ1 inhibitor counter-screen hit in parental CHO cells | parental CHO-K1, FluxOR thallium flux fluorescence ratio; hits give low values; zero means no signal rise above baseline | shares compounds with KCNQ1 block | AID 588366 | hit rate 21% among 1,600 | fluorescence ratio (Tl flux) at 10 µM;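 active = mean of duplicate thallium-flux fluorescence ratios in parental host cells more than 5 SD below the buffer control mean, cut at about 0.38 in these data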;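 note: ratio is peak minus minimum fluorescence divided by baseline fluorescence; actives read low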
KCNQ1 APC inh: confirmation of human KCNQ1 potassium channel inhibitors by electrophysiology; calls only at 10 µM; hit rate 20% among 490; KCNQ1-CHO cells, automated patch clamp current; shares compounds with KCNQ1 block;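 active = KCNQ1 current drop exceeding 3 SD of negative control wells, seen in both duplicate runs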;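 note: steady state current during a 2 s step from -80 to +40 mV; negative values mean current inhibition and positive values mean potentiation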
KCNQ2 spec: rat KCNQ2 inhibition in KCNQ1 inhibitor specificity screen | inhibition, % at 10 µM | shares compounds with KCNQ1 block | KCNQ2 cells, FluxOR thallium flux fluorescence | AID 651746 | hit rate 71% among 1,600;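 active = mean percent inhibition of the KCNQ2 thallium signal more than 5 SD above the buffer-only control wells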;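 note: KCNQ2 expressed in CHO cells; 0% = buffer control wells and 100% = XE-991 inhibitor control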
KCNQ1 KCNE1 spec: KCNQ1 inhibitor that also blocks human KCNQ1/KCNE1 channel; AID 652147; shares compounds with KCNQ1 block; KCNQ1/KCNE1 cells, FluxOR thallium flux fluorescence; inhibition, % at 10 µM; hit rate 77% among 1,600;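 active = mean percent inhibition of duplicate wells above the buffer-only control mean plus 3 SD of those controls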;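 note: 0% = buffer only wells and 100% = XE-991 inhibitor control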
Numbers without * were called inactive; i = inactive; . = not tested or not shown; + = active, no number. A selection: hits, their analogues and other compounds. The true share with any hit is near 3.1%.

SMILES	KCNK9 inh	KCNK3 inh	hERG protect	KCNQ1 act	KCNQ1 block	KCNQ1 block val	CHO Tl flux	KCNQ2 spec	KCNQ1 KCNE1 spec	others
CC1CN=C(c2ccccc2)O1 (stereo unspecified)	.	i	.	.	.	.	.	.	.
Cc1ccc(S(=O)(=O)c2nc(S(=O)(=O)c3ccc(C)cc3)c(N3CCN(CCO)CC3)s2)cc1	i	i	-14	i	i	.	.	.	.
CCOC(=O)c1cnc(COc2ccc(OC)cc2)[nH]c1=O	i	i	-5	i	i	.	.	.	.
COc1ccc(-c2nc(NC(=O)c3cc(C(C)(C)C)nn3C)sc2C)cc1	i	i	-13	i	16*	128*	0.41	89%*	126%*	KCNQ1 APC inh=i
Cc1ccc(CN=C(Nc2ccccc2)NC2CCCCC2)cc1	i	i	-4	i	9*	68*	0.53	i	41%*
CCCCn1nnc(NC(=O)C(c2ccccc2)c2ccccc2)n1	i	i	-22	i	i	.	.	.	.
CN(c1ccccc1)S(=O)(=O)c1cccc(C(=O)OCC(=O)NCc2ccccc2)c1	.	i	.	.	.	.	.	.	.
CC1=CC(=O)C=C(C)C1=NOc1ccc([N+](=O)[O-])cc1	i	i	-8	i	i	.	.	.	.
Cc1c(Cl)cccc1NC(=S)NCCc1ccccn1	i	i	-4	i	i	.	.	.	.
Cc1ccc(C)c(NC(=O)c2cc(-c3cccnc3)nc3ccccc23)c1	i	i	-5	i	7*	62*	0.47	97%*	44%*
Oc1ccc(NC(=S)N=Nc2c(O)[nH]c3ccc(Br)cc23)cc1	i	i	-17	i	7*	108*	0.4	75%*	158%*	KCNQ1 APC inh=i
O=[N+]([O-])c1cc2c(c(CSc3nnc(Nc4ccccc4)s3)c1)OCOC2	i	i	-9	i	i	.	.	.	.
CCCCN(C(=O)c1cccc(S(=O)(=O)N2CC(C)OC(C)C2)c1)c1c(N)n(CC(C)C)c(=O)[nH]c1=O (stereo unspecified)	i	i	-7	i	i	.	.	.	.
O=C(CCN1CCOCC1)c1ccc2c(c1)OCCO2	i	i	-15	i	8*	64*	0.36*	i	60%*
S=C(NCc1ccccc1)Nc1ccc(Oc2ccccc2)cc1	i	i	-4	i	7*	94*	0.43	74%*	49%*	KCNQ1 APC inh=i
CC(C)(C)N=C1NN=C(c2cc3ccccc3o2)CS1	i	i	-8	i	i	.	.	.	.
Brc1ccc(Br)c2cnccc12	.	i	.	.	.	.	.	.	.
Cc1nn(-c2ccccn2)c2c1C(=O)CC(C)(C)C2N=[N+]=[N-] (stereo unspecified)	.	i	.	.	.	.	.	.	.
Cc1[nH]c2ccccc2c1C(=O)COc1ccccc1	i	i	-12	i	7*	0	0.48	63%*	40%*
CCOC(=O)c1cccc(Nc2nc(-c3cccnc3)nc3ccccc23)c1	i	i	-19	i	7*	124*	0.39	122%*	+	KCNQ1 APC inh=i
O/C=c1\ccc2cccc3nc(C(F)(F)F)nc1c23	-7.6*	i	-8	i	19*	140*	0.31*	i	i
COc1ccc(-n2cc(-c3ccccc3)nc2SC)cc1	i	i	-15	i	6*	94*	0.42	86%*	130%*	KCNQ1 APC inh=i
CC(C)(OC(=O)c1ccc(C#N)cc1)c1cc2ccccc2c(=O)o1	.	i	.	.	.	.	.	.	.
